Data: ChEMBL document CHEMBL5608183, “Synthesis and evaluation of 3,4,5-trisubstituted triazoles as G protein-biased kappa opioid receptor agonists” (Eur J Med Chem, 2024)
Calls of active or inactive are those of the source. No cut-off for these calls is given here.

Key:
[1] = target: T1, Kappa-type opioid receptor (Homo sapiens, UniProt P41145); assay: Agonist activity at recombinant human kappa opioid receptor extracted from CHO cell membrane assessed as induction of [35S]GTPgammaS binding incubated for 1 hr by TopCount NXT Microplate Scintillation and Luminescence Counter analysis; assay type: functional, cell membranes
T1 sequence (P41145 whole entry): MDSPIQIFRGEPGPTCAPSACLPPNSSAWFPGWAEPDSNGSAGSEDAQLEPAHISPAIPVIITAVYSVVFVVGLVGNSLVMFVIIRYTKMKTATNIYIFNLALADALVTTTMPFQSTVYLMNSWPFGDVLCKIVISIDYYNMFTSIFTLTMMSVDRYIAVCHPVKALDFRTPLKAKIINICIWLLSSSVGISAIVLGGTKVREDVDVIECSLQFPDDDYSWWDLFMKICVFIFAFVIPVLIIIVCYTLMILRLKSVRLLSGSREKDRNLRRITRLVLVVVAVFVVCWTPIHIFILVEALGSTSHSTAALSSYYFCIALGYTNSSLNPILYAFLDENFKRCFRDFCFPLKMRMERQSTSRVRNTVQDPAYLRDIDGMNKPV

[2] = target: T1, Kappa-type opioid receptor; assay: Agonist activity at human kappa opioid receptor tranfected in U2OS cells co-transfected with arrestin2-EFC assessed as induction of beta arrestin2 recruitment incubated for 90 mins by Synergy HT luminometer; assay type: functional, cell-based
Method in brief: (§1)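 PathHunter enzyme-fragment complementation in U2OS cells stably expressing hKOR and βarrestin2, grown in MEM with 10% FBS, geneticin and hygromycin B, run per manufacturer's protocol. Concentration–response curves were fit by three-parameter nonlinear regression, normalized to vehicle and to maximal stimulation by the reference agonist U69,593 on the same plate. 2–4 replicates per experiment; n ≥ 3 independent experiments; 95% CI.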

[3] = target: T1, Kappa-type opioid receptor; assay: Agonist activity at recombinant human kappa opioid receptor extracted from CHO cell membrane assessed as induction of [35S]GTPgammaS binding by measuring maximum efficacy at 10 uM incubated for 1 hr by TopCount NXT Microplate Scintillation and Luminescence Counter analysis relative to U69,593; assay type: functional, cell membranes
[4] = target: T1, Kappa-type opioid receptor; assay: Agonist activity at human kappa opioid receptor tranfected in U2OS cells co-transfected with arrestin2-EFC assessed as induction of beta arrestin2 recruitment by measuring maximum efficacy incubated for 90 mins by Synergy HT luminometer relative to […]; assay type: functional, cell-based
Method in brief: as §1, with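 “plate.” for “plate. 2–4 replicates per experiment; n ≥ 3 independent experiments; 95% CI.”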

[5] = Metabolic stability in mouse liver microsome assessed as half life at 1 uM by LC-MS/MS analysis; assay type: ADME; conditions: liver microsomes
Method in brief: (§2)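 Hepatic microsomes (1 mg/mL) were incubated with 1 μM compound at 37 °C with continuous shaking. Reactions were quenched with acetonitrile at 5-min intervals over 1 h and filtered. Half-life was determined by LC-MS/MS.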

[6] = Metabolic stability in human liver microsome assessed as half life at 1 uM by LC-MS/MS analysis; assay type: ADME, microsomes; conditions: for t1/2: microsomes, 1 µM; for half-life at 1 µM: liver microsomes; method in brief: as §2
[7] = target: T1, Kappa-type opioid receptor; assay: Displacement of [3H]-[…] from kappa opioid receptor (unknown origin) assessed as inhibition constant by radioligand binding assay
[8] = target: Delta-type opioid receptor (Homo sapiens) (UniProt P41143); assay: Binding affinity to delta opioid receptor (unknown origin) assessed as inhibition of [3H]-D-Ala2,D-Leu5-enkephalin binding at 10 uM by radioligand binding assay relative to control
Sequence of Delta-type opioid receptor (Homo sapiens) (P41143 whole entry): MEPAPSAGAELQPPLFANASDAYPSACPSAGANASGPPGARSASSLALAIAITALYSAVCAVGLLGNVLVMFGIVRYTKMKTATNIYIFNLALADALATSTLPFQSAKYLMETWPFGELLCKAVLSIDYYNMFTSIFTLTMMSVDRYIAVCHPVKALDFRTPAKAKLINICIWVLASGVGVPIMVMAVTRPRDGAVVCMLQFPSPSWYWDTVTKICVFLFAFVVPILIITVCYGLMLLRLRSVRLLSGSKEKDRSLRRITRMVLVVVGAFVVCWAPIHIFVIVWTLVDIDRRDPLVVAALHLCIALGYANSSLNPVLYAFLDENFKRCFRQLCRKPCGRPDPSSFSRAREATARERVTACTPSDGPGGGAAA

[9] = target: Mu-type opioid receptor (Homo sapiens) (UniProt P35372); assay: Binding affinity to Mu opioid receptor (unknown origin) assessed as inhibition of [3H]-D-Ala2,N-MePhe4,Gly-ol-enkephalin binding at 10 uM by radioligand binding assay relative to control
Sequence of Mu-type opioid receptor (Homo sapiens) (P35372 whole entry): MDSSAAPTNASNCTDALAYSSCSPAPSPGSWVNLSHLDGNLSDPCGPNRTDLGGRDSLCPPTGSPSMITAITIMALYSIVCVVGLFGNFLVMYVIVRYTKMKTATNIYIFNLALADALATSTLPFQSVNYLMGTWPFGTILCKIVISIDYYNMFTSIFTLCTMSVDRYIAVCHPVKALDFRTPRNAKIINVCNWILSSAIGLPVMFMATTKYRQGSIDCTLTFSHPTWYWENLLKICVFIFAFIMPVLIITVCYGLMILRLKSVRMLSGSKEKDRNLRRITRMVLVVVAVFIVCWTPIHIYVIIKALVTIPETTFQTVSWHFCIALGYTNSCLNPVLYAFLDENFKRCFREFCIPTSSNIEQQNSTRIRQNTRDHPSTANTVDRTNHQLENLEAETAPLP

[10] = target: T1, Kappa-type opioid receptor; assay: Binding affinity to kappa opioid receptor (unknown origin) assessed as inhibition of [3H]-[…] binding at 10 uM by radioligand binding assay relative to control; conditions: filed as agonist

SMILES | EC50 [1] [nM] | EC50 [2] [nM] | Emax ([3]; filed as agonist) [%] | Emax ([4]; filed as agonist) [%] | half-life at 1 µM [5] [min] | half-life at 1 µM [6] [min] | further results
Brc1cccc(CCc2nnc(-c3ccccn3)n2Cc2cccs2)c1 | 51 | 5610 | 89 | 118 |  |  | 
Cc1ccc(/C=C/c2nnc(-c3ccccn3)n2Cc2ccco2)cc1C(F)(F)F | 1170 |  | 89 |  | 32.2 |  | t1/2 [6]: 18 min
Cc1ccc(CCc2nnc(-c3ncccn3)n2Cc2cccs2)cc1C(F)(F)F | 57 | 2220 |  | 150 |  |  | 
FC(Cc1nnc(-c2ccccn2)n1Cc1cccs1)c1ccccc1 (stereo not given) |  |  | 82 |  | 0.9 | 7.2 | 
O=C(Cc1ccccc1)c1nnc(-c2ccccn2)n1Cc1ccco1 |  |  |  |  | 1.2 | 8.1 | Emax [3]: 4%
Cc1ccc(CCc2nnc(-c3cccc4ccccc34)n2Cc2cccs2)cc1C(F)(F)F | 429 |  |  |  |  |  | 
Cc1ccc(/C=C/c2nnc(-c3ccccn3)n2Cc2cccs2)cc1C(F)(F)F | 496 |  | 79 |  | 30.2 | 22 | 
Cc1ccc(CCc2nnc(-c3ccc4ccccc4n3)n2Cc2cccs2)cc1C(F)(F)F | 872 |  |  |  |  |  | 
Cc1ccc(CCc2nnc(-c3ccccn3)n2Cc2ccco2)cc1C(F)(F)F | 21 | 803 | 90 |  | 0.8 |  | t1/2 [6]: 0.9 min
Cc1ccc(CCc2nnc(-c3ccccc3)n2Cc2cccs2)cc1C(F)(F)F | 406 |  |  |  | 0.9 | 1.8 | 
Cc1ccc(CCc2nnc(-c3ccncn3)n2Cc2cccs2)cc1C(F)(F)F | 991 |  |  |  |  |  | 
COc1ccc(CCc2nnc(-c3ccccn3)n2Cc2cccs2)cc1 | 122 |  |  |  |  |  | 
Brc1ccc(CCc2nnc(-c3ccccn3)n2Cc2cccs2)cc1 | 20 | 723 | 92 | 93 |  |  | 
Fc1ccc(CCc2nnc(-c3ccccn3)n2Cc2cccs2)cc1 | 284 | 2640 | 90 | 97 |  |  | 
Cc1ccc(/C=C/c2nnc(-c3nccn3C)n2Cc2nccs2)cc1C(F)(F)F |  | 2190 | 309 |  |  |  | Emax [4]: 36%
Clc1ccc(CCc2nnc(-c3ccccn3)n2Cc2cccs2)cc1Cl | 5 | 319 |  |  | 1.2 | 1.5 | 
Clc1ccc(CCc2nnc(-c3ccccn3)n2Cc2cccs2)cc1 | 33 | 2870 | 86 | 137 | 3.3 | 3.3 | 
Cc1ccc(CCc2nnc(-c3ccccn3)n2Cc2cccnc2)cc1C(F)(F)F | 55 | 421 | 87 | 119 | 1.6 | 1.7 | 
OC(Cc1ccccc1)c1nnc(-c2ccccn2)n1Cc1ccco1 (stereo not given) |  |  |  |  | 2.5 | 17.4 | Emax [3]: 20%
FC(F)(F)c1ccccc1CCc1nnc(-c2ccccn2)n1Cc1cccs1 | 429 |  |  |  |  |  | 
Cc1ccc(/C=C/c2nnc(-c3nccn3C)n2Cc2cccs2)cc1C(F)(F)F | 787 |  |  |  |  |  | 

SMILES | EC50 [1] [nM] | EC50 [2] [nM] | Emax ([3]; filed as agonist) [%] | Emax ([4]; filed as agonist) [%] | half-life at 1 µM [5] [min] | half-life at 1 µM [6] [min] | further results
Cc1ccc(CCc2nnc(-c3ccccn3)n2CC2CC2)cc1C(F)(F)F | 213 | 6220 |  |  |  |  | 
c1ccc(CCc2nnc(-c3ccccn3)n2Cc2cccs2)cc1 | 926 |  | 76 |  | 1.6 | 5.5 | 
Cc1ccc(CCc2nnc(-c3ncccc3C)n2Cc2cccs2)cc1C(F)(F)F | 13 | 1610 |  | 118 |  |  | 
Cc1ccc(CCc2nnc(-c3ccccn3)n2-c2ccccc2)cc1C(F)(F)F |  |  |  |  | 1 | 1.6 | Activity [1]: inactive
Cc1ccc(CCc2nnc(-c3ccccn3)n2Cc2nccs2)cc1C(F)(F)F | 34 | 1290 | 64 | 95 |  |  | 
Cc1ccc(CCc2nnc(-c3ccccn3)n2Cc2ccccc2)cc1C(F)(F)F | 83 | 6740 |  | 183 | 1.3 | 0.9 | 
Cc1ccc(CCc2nnc(-c3ccccn3)n2Cc2ccncc2)cc1C(F)(F)F |  |  |  |  |  |  | Activity [1]: inactive
Cc1ccc(CSc2nnc(-c3ccccn3)n2Cc2ccco2)cc1C(F)(F)F |  |  |  |  |  |  | t1/2 [6]: 1.1 min
Cc1ccc(CCc2nnc(-c3ccc4ccccc4c3)n2Cc2cccs2)cc1C(F)(F)F | 2960 |  |  |  |  |  | 
Cc1ccc(CCc2nnc(-c3ccccn3)n2Cc2cccs2)cc1C(F)(F)F | 11 | 594 |  | 102 | 1.5 | 1.4 | Ki [7]: 5.8 nM; inhibition [8]: 30.7%; inhibition [9]: 30.9%; inhibition [10]: 99.7%
Cc1ccc(CCc2nnc(-c3cccnc3)n2Cc2cccs2)cc1C(F)(F)F | 1880 |  | 85 |  |  |  | 
OC(Cc1nnc(-c2ccccn2)n1Cc1cccs1)c1ccccc1 (stereo not given) |  |  |  |  | 2.6 | 20.7 | Emax [3]: 17%
Cc1ccc(CCc2nnc(-c3ccccn3)n2Cc2ccccn2)cc1C(F)(F)F | 175 | 8120 | 84 | 127 |  |  | 
FC(Cc1ccccc1)c1nnc(-c2ccccn2)n1Cc1ccco1 (stereo not given) |  |  |  |  | 1.9 | 9.1 | 
Brc1ccccc1CCc1nnc(-c2ccccn2)n1Cc1cccs1 | 358 |  | 84 |  |  |  | 
c1ccc(-c2nnc(-c3ccccn3)n2Cc2cccs2)cc1 |  |  |  |  | 1 | 69.7 | 
Cc1ccc(/C=C/c2nnc(-c3ccccn3)n2Cc2nccs2)cc1C(F)(F)F | 1130 |  | 83 |  |  |  | 
c1ccc(-c2nnc(CCc3cccc4ccccc34)n2Cc2cccs2)nc1 | 184 |  |  |  |  |  | 
Cc1ccc(CCc2nnc(-c3nccn3C)n2Cc2cccs2)cc1C(F)(F)F | 34 | 1020 | 91 | 132 | 1.5 | 3.1 | 
c1ccc(-c2nnc(CCc3ccc4ccccc4c3)n2Cc2cccs2)nc1 | 12 | 896 |  |  |  |  | 
Clc1ccc(CCc2nnc(-c3ccccn3)n2Cc2cccs2)c(Cl)c1 | 32 | 5160 | 91 | 154 | 2.6 | 2.1 | 
